How the values were obtained:
[1] = (§1) Volume of distribution in dog at 0.5 mg/kg, iv and 0.2 mg/kg, po; format: ADME, organism-based, Canis lupus familiaris; conditions: in vivo, read-out: Vdss
Summary of the method: (§2)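 Dogs received the compounds as TFA salts in a cassette (N-in-1) format, 0.5 mg/kg intravenously and 0.2 mg/kg orally (n = 2), and pharmacokinetic profiles were determined.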

[2] = (§3) Half life in dog at 0.5 mg/kg, iv and 0.2 mg/kg, po; format: ADME, organism-based, Canis lupus familiaris; conditions: in vivo; summary of the method: as §2
[3] = Apparent permeability in Caco-2 cells; format: ADME, cell-based; conditions: human
[4] = Oral bioavailability in dog at 0.5 mg/kg, iv and 0.2 mg/kg, po; format: ADME, organism-based, Canis lupus familiaris; conditions: in vivo; summary of the method: as §2
[5] = Clearance in dog at 0.5 mg/kg, iv and 0.2 mg/kg, po; format: ADME, organism-based, Canis lupus familiaris; conditions: in vivo
Coagulation factor X [6] = molecular target: Coagulation factor X (Homo sapiens, UniProt P00742); assay: Binding affinity to human f10a
[7] = molecular target: T1, Coagulation factor VII/tissue factor (Homo sapiens) (UniProt P08709+P13726); assay: Activity in human plasma by PT assay; format: functional, cell-free
Summary of the method: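 In vitro clotting assays (PT, aPTT) were run in human plasma.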

[8] = Activity in human plasma by aPTT assay; format: functional
Plasminogen = Plasminogen (Homo sapiens, UniProt P00747); assay: Binding affinity to plasmin
Chymotrypsinogen B = Chymotrypsinogen B (Homo sapiens, UniProt P17538); assay: Binding affinity to chymotrypsin
Trypsin = Trypsin (Homo sapiens, UniProt P07477+P07478+P35030); assay: Binding affinity to trypsin; format: protein assay
[9] = molecular target: Vitamin K-dependent protein C (Homo sapiens, UniProt P04070); assay: Binding affinity to aPC
Prothrombin = Prothrombin (Homo sapiens, UniProt P00734); assay: Binding affinity to thrombin
[10] = molecular target: Urokinase-type plasminogen activator (Homo sapiens, UniProt P00749); assay: Binding affinity to urokinase
[11] = molecular target: Tissue-type plasminogen activator (Homo sapiens, UniProt P00750); assay: Binding affinity to tPA
Coagulation factor VII = molecular target: T2, Coagulation factor VII (Homo sapiens, UniProt P08709); assay: Binding affinity to f7a
T2 sequence (P08709 whole entry): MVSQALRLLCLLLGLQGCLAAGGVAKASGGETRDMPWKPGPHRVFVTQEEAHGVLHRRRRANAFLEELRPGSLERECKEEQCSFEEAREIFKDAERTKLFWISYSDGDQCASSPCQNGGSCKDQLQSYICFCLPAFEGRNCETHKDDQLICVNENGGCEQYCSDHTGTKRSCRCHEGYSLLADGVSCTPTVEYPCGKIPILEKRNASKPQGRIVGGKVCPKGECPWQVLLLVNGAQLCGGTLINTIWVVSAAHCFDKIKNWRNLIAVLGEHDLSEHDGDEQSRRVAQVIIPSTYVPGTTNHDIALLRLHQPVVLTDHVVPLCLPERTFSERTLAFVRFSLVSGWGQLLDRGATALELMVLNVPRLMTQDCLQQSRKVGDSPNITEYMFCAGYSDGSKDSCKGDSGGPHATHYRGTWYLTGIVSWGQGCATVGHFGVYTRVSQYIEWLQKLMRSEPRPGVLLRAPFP

Coagulation factor IX = Coagulation factor IX (Homo sapiens, UniProt P00740); assay: Binding affinity to f9a
[12] = Protein binding in rabbit; format: ADME, Oryctolagus cuniculus; conditions: plasma, read-out: PPB (converted)
Coagulation factor X [13] = molecular target: T3, Coagulation factor X (Oryctolagus cuniculus, UniProt O19045); assay: Binding affinity to rabbit f10a
T3 sequence (O19045 whole entry): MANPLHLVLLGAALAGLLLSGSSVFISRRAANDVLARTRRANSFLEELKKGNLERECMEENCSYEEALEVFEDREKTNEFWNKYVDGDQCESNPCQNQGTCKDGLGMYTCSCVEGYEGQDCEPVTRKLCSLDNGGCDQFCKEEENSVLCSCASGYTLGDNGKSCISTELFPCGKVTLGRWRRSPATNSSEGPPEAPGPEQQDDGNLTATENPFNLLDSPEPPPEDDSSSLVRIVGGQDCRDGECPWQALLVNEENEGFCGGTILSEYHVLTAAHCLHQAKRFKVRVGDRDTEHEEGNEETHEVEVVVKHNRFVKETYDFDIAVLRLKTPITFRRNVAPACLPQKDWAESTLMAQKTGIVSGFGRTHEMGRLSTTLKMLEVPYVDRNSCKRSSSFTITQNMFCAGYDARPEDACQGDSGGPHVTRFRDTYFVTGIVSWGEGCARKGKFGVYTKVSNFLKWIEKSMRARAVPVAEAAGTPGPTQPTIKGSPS

Oryctolagus cuniculus [14] = assay: Inhibition of thrombus formation in rabbit arterio-venous shunt model at 4.6 umol/kg/h, iv; format: functional, organism-based
[15] = molecular target: T1, Coagulation factor VII/tissue factor (Homo sapiens); assay: Activity in rabbit plasma by PT assay; format: functional, cell-free; conditions: Oryctolagus cuniculus, target entry is the homologue from another species
Canis familiaris [16] = assay: as §1; format: ADME, organism-based, Canis lupus familiaris; conditions: in vivo; summary of the method: as §2
Canis familiaris [17] = assay: as §3; format: ADME, organism-based, Canis lupus familiaris; conditions: in vivo; summary of the method: as §2
Oryctolagus cuniculus [18] = assay: Inhibition of thrombus formation in iv dosed rabbit arterio-venous shunt model; format: functional, organism-based

Plasminogen, sequence (P00747 97-580 limits assumed): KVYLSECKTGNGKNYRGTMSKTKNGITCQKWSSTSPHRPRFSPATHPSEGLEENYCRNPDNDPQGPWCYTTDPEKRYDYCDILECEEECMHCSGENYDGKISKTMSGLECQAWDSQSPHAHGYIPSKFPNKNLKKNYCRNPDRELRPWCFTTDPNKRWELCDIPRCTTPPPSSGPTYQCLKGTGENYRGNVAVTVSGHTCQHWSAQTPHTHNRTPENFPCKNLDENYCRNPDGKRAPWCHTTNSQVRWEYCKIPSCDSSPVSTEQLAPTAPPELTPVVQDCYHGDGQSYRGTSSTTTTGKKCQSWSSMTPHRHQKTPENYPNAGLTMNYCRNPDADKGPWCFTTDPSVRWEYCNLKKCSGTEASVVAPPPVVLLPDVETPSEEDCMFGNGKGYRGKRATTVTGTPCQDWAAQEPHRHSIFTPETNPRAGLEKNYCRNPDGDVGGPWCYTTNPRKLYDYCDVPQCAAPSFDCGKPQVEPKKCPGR
Plasminogen, sequence (P00747 581-810 limits assumed): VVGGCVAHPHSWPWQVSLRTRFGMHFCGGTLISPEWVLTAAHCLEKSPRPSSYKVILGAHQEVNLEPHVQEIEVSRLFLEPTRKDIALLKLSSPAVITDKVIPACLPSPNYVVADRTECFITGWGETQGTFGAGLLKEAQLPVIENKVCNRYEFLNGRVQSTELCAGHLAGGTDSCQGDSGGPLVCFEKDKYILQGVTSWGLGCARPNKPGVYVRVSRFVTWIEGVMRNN
Coagulation factor IX, sequence (P00740 47-191 limits assumed): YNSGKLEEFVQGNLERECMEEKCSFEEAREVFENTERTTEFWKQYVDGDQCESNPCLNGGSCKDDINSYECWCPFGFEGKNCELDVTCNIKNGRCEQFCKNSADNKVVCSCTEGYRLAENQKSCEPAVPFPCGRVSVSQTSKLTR
Coagulation factor IX, sequence (P00740 227-461 limits assumed): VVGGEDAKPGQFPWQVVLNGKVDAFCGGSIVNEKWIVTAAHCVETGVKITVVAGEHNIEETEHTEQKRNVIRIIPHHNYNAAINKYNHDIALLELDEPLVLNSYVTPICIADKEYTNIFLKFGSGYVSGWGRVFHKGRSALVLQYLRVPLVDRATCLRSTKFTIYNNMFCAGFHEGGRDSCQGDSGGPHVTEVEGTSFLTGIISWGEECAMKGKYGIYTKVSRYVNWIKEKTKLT
Tissue-type plasminogen activator, sequence (P00750 whole entry): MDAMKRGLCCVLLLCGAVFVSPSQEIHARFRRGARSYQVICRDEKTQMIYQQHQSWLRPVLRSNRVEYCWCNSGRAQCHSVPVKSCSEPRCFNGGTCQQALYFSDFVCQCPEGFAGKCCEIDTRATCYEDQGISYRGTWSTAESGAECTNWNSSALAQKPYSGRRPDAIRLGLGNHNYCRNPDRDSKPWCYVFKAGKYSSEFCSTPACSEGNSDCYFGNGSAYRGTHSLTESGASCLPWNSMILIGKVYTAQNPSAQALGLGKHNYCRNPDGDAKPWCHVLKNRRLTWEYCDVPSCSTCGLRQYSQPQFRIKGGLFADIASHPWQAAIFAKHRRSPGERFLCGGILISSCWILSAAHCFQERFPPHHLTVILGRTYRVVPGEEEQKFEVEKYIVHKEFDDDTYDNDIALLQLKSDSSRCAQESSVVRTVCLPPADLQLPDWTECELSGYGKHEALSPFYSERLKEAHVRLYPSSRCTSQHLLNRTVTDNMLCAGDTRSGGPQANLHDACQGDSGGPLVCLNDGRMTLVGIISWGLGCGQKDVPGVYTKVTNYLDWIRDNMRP
Vitamin K-dependent protein C, sequence (P04070 43-197 limits assumed): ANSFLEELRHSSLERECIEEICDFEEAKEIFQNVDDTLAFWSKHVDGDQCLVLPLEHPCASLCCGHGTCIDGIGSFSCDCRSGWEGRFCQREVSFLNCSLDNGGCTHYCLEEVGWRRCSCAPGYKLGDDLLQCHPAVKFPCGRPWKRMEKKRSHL
Vitamin K-dependent protein C, sequence (P04070 212-461 limits assumed): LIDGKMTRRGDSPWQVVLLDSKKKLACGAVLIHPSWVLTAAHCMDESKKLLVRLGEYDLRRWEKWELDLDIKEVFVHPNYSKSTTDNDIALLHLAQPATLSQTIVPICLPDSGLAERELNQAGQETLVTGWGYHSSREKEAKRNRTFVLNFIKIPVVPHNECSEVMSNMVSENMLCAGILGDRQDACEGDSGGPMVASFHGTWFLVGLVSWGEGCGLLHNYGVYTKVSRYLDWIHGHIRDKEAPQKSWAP
Coagulation factor X (Homo sapiens, UniProt P00742), sequence (P00742 41-179 limits assumed): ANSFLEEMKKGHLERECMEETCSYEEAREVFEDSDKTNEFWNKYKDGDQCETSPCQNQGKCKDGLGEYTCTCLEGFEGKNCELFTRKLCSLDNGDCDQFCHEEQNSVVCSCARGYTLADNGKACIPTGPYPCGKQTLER
Coagulation factor X (Homo sapiens, UniProt P00742), sequence (P00742 235-488 limits assumed): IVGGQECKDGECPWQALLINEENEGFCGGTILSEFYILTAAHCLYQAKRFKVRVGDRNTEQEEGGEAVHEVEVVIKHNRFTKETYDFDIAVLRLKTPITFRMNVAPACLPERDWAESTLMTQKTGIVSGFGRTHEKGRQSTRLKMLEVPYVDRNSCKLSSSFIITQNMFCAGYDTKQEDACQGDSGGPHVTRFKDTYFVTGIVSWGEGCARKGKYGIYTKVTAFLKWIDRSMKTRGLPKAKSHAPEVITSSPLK
Chymotrypsinogen B, sequence (P17538 34-164 limits assumed, other chains not shown): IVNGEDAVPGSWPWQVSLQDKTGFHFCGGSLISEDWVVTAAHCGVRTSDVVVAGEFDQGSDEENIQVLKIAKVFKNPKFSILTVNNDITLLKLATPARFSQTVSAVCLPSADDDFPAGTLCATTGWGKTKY
Chymotrypsinogen B, sequence (P17538 167-263 limits assumed, other chains not shown): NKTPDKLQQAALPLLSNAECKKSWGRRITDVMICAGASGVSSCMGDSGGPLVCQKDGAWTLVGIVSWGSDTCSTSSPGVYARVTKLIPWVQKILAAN

COc1ccc(-n2nc(C(N)=O)c3ncn(-c4ccc(-c5ccccc5CN5CCCC5)cc4F)c(=O)c32)cc1.O=C(O)C(F)(F)F
Vd [1]: 4.9 L/kg
half-life [2]: 5.1 h
Papp [3]: 15 ×10⁻⁶ cm/s
bioavailability [4]: 96%
clearance [5]: 12.7 mL/min/kg

COc1ccc(-n2nc(Cn3cnnn3)c3nc(C)n(-c4ccc(-c5ccccc5CN5CCCC5)cc4)c(=O)c32)cc1
Ki (Coagulation factor X [6]): 1.4 nM

COc1ccc(-n2nc(C(F)(F)F)c3c(C)nn(-c4ccc(-c5ccccc5CN5CCCC5)cc4)c(=O)c32)cc1
Ki (Coagulation factor X [6]): 2.8 nM
2PT [7]: 62 µM
2aPTT [8]: 53 µM

COc1ccc(-n2nc(C#N)c(N)c2C(=O)Nc2ccc(-c3ccccc3S(C)(=O)=O)cc2F)cc1
Ki (Coagulation factor X [6]): 8.4 nM

COc1ccc(-n2nc(C#N)c3ncn(-c4ccc(-c5ccccc5CN5CCCC5)cc4)c(=O)c32)cc1
Ki (Coagulation factor X [6]): 1.7 nM
Ki (Plasminogen): > 15000 nM
Ki (Chymotrypsinogen B): 2030 nM
Ki (Trypsin): > 2500 nM
Ki [9]: 48700 nM
Ki (Prothrombin): 1100 nM
Ki [10]: > 13000 nM
Ki [11]: > 33000 nM
Ki (Coagulation factor VII): > 15000 nM
Ki (Coagulation factor IX): > 15000 nM

COc1ccc(-n2nc(C#N)c3ncn(-c4ccc(-c5ccccc5S(N)(=O)=O)cc4)c(=O)c32)cc1
Ki (Coagulation factor X [6]): 1.9 nM
2aPTT [8]: 5.8 µM

COc1ccc(-n2nc(Cn3ncnn3)c3nc(C)n(-c4ccc(-c5ccccc5CN5CCCC5)cc4)c(=O)c32)cc1
Ki (Coagulation factor X [6]): 1.9 nM
2PT [7]: 6.5 µM
2aPTT [8]: 20.1 µM

COc1ccc(-n2nc(CN)c3ncn(-c4ccc(-c5ccccc5S(N)(=O)=O)cc4)c(=O)c32)cc1
Ki (Coagulation factor X [6]): 22 nM

CCOC(=O)c1nn(-c2ccc(OC)cc2)c2c(=O)n(-c3ccc(-c4ccccc4CN4CCCC4)cc3)cnc12
Ki (Coagulation factor X [6]): 3.8 nM
2aPTT [8]: 1.8 µM

COC(=O)c1nn(-c2ccc(OC)cc2)c2c(=O)n(-c3ccc(-c4ccccc4S(N)(=O)=O)cc3F)cnc12
Ki (Coagulation factor X [6]): 1.8 nM

COc1ccc(-n2nc(C(N)=O)c3ncn(-c4ccc(-c5ccccc5CN5CCCC5)cc4F)c(=O)c32)cc1 [listing 1 of 2 here]
Ki (Coagulation factor X [6]): 0.74 nM
Ki (Plasminogen): > 15000 nM
Ki (Chymotrypsinogen B): 530 nM
Ki (Trypsin): > 2500 nM
Ki [9]: > 76000 nM
Ki (Prothrombin): 1800 nM
Ki [10]: > 13000 nM
Ki [11]: > 33000 nM
fraction unbound [12]: 0.15
Ki (Coagulation factor VII): > 15000 nM
2aPTT [8]: 3.9 µM
Ki (Coagulation factor X [13]): 1.2 nM
Ki (Coagulation factor IX): > 15000 nM
IC50 (Oryctolagus cuniculus [14]): > 1000 nM
inhibition in vivo at 4.6 µmol/kg/h (Oryctolagus cuniculus [14]; iv): 33%

COc1ccc(-n2nc(C(N)=O)c3ncn(-c4ccc(-c5ccccc5CN5CC[C@@H](O)C5)cc4)c(=O)c32)cc1
Ki (Coagulation factor X [6]): 1.5 nM
2PT [7]: 3.6 µM
2aPTT [8]: 5 µM

COc1ccc(-n2nc(C(N)=O)c3ncn(-c4ccc(-c5ccccc5CN5CCCC5)cc4)c(=O)c32)cc1 [listing 1 of 2 here]
2PT [15]: 1.8 µM
2PT [7]: 2.2 µM

CCOC(=O)c1nn(-c2ccc(OC)cc2)c2c(=O)n(-c3ccc(-c4ccccc4CO)cc3)cnc12
Ki (Coagulation factor X [6]): 45 nM

CN(C)Cc1nccn1-c1ccc(NC(=O)c2cc(C(F)(F)F)nn2-c2ccc3onc(N)c3c2)c(F)c1.Cl [RAZAXABAN HYDROCHLORIDE]
Vdss (Canis familiaris [16]): 5.3 L/kg
T1/2 (Canis familiaris [17]): 3.4 h
2PT [7]: 2.1 µM
fraction unbound [12]: 0.07

COc1ccc(-n2nc(C(N)=O)c3ncn(-c4ccc(-c5ccccc5CN5CCCC5)cc4F)c(=O)c32)cc1 [listing 2 of 2 here]
2PT [15]: 1.6 µM
2PT [7]: 3.4 µM

CCOC(=O)c1nn(-c2ccc(OC)cc2)c2c(=O)n(-c3ccc(-c4ccccc4CN4CCCC4)cc3F)cnc12
Ki (Coagulation factor X [6]): 3.6 nM

COc1ccc(-n2nc(C#N)c3ncn(-c4ccc(-c5ccccc5CN(C)C)cc4)c(=O)c32)cc1
Ki (Coagulation factor X [6]): 2.1 nM

COC(=O)c1nn(-c2ccc(OC)cc2)c2c(=O)n(-c3ccc(-c4ccccc4S(N)(=O)=O)cc3)cnc12
Ki (Coagulation factor X [6]): 2.8 nM
2aPTT [8]: 7.1 µM

COc1ccc(-n2nc(C#N)c3[nH]c(=O)n(-c4ccc(-c5ccccc5S(C)(=O)=O)cc4F)c(=O)c32)cc1
Ki (Coagulation factor X [6]): 3 nM
2aPTT [8]: 197 µM

COc1ccc(-n2nc(C(F)(F)F)c3c(C)nn(-c4ccc(-c5ccccc5S(N)(=O)=O)cc4)c(=O)c32)cc1
Ki (Coagulation factor X [6]): 2.8 nM

COc1ccc(-n2nc(Cn3ccnc3)c3nc(C)n(-c4ccc(-c5ccccc5CN5CCCC5)cc4)c(=O)c32)cc1
Ki (Coagulation factor X [6]): 2.1 nM

COc1ccc(-n2nc(C(F)(F)F)cc2C(=O)Nc2ccc(-c3ccccc3S(C)(=O)=O)cc2F)cc1
2aPTT [8]: 104 µM

COc1ccc(-n2nc(C(N)=O)c3ncn(-c4ccc(-c5ccccc5S(N)(=O)=O)cc4)c(=O)c32)cc1
Ki (Coagulation factor X [6]): 1.7 nM
2aPTT [8]: 8.7 µM

COc1ccc(-n2nc(C(=O)O)c3ncn(-c4ccc(-c5ccccc5S(N)(=O)=O)cc4)c(=O)c32)cc1
Ki (Coagulation factor X [6]): 38 nM

COc1ccc(-n2nc(C(N)=O)c3ncn(-c4ccc(-c5ccccc5CN5CCCC5)cc4)c(=O)c32)cc1 [listing 2 of 2 here]
Ki (Plasminogen): > 15000 nM
ID50 (Oryctolagus cuniculus [18]): 5.5 µmol/kg/h
IC50 (Oryctolagus cuniculus [18]; Oryctolagus cuniculus): 1200 nM
Ki (Chymotrypsinogen B): 7930 nM
Ki (Trypsin): > 4200 nM
Ki [9]: > 76000 nM
Ki (Prothrombin): 1600 nM
Ki [10]: > 13000 nM
Ki [11]: > 33000 nM
fraction unbound [12]: 0.23
Ki (Coagulation factor VII): > 15000 nM
2aPTT [8]: 4 µM
Ki (Coagulation factor X [13]): 1 nM
Ki (Coagulation factor IX): > 41000 nM

COc1ccc(-n2nc(C#N)c3nc(C)n(-c4ccc(-c5ccccc5CN(C)C)cc4)c(=O)c32)cc1
Ki (Coagulation factor X [6]): 1.8 nM

COc1ccc(-n2nc(C#N)c3ncn(-c4ccc(-c5ccccc5CN5CCCC5)cc4)c(=O)c32)cc1.O=C(O)C(F)(F)F
Vd [1]: 75 L/kg
half-life [2]: 8.3 h
Papp [3]: 3.1 ×10⁻⁶ cm/s
bioavailability [4]: 77%
clearance [5]: 113 mL/min/kg

COc1ccc(-n2nc(C(N)=O)c3ncn(-c4ccc(-c5ccccc5CN5CCCC5)cc4)c(=O)c32)cc1.O=C(O)C(F)(F)F
Vd [1]: 3.9 L/kg
half-life [2]: 5.4 h
Papp [3]: 12 ×10⁻⁶ cm/s
bioavailability [4]: 94%
clearance [5]: 9.17 mL/min/kg

COc1ccc(-n2nc(C(N)=O)c3ncn(-c4ccc(-c5ccccc5S(N)(=O)=O)cc4F)c(=O)c32)cc1
Ki (Coagulation factor X [6]): 1.2 nM
2aPTT [8]: 9.8 µM
